This is an account of results in publication PMC4182178 (Oncogene, 2014).

Like-named read-outs stand apart in the source and are kept apart here.

Data set [1] deals with BCM-2665. Kind of data set: Mammosphere assay, patient-derived xenograft cells. It is filed as cell-based, human. Conditions: read-out: IC50 Mammosphere assay, Mean ± SEM, n ≥ 2. The method in brief: (§1)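 Patient-derived breast tumors serially grown in SCID/Beige mouse fat pad were excised, minced, collagenase-digested, mesh-filtered and suspended as single cells in MEGM+. Cells were plated in serum-free, growth-factor-enriched medium in low-attachment plates ± test compound (0/0.1/0.3/1/3/10/100 μM), fed twice weekly, and counted by automated colony counter after 5–12 days. Percent of untreated colony number was fitted for IC50.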

Data set [2] concerns Stat3-regulated genes. Kind of data set: mRNA of Stat3-regulated genes in MDA-MB 468 xenograft tumors. The settings on record: 15 mg/Kg; vs vehicle; p<0.05; listed as PL. It is filed as in vivo, nude mice. The method in brief:
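mRNA levels of Stat3-regulated genes were measured by Q-RT-PCR in excised tumors from nude mice bearing subcutaneous MDA-MB-468 xenografts. Mice had been treated i.p. with test compound 15 mg/Kg in DMSO or with vehicle, 5 days/week for 3 weeks. Values were normalized to β-actin and compared against vehicle-treated tumors.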

Data set [3] relates to MDA-MB-468 cells. Kind of data set: Anchorage independent growth. Type of data set: cell-based, human.
The test system of data set [4] is Hs 578T cells. As to the kind of experiment: Anchorage independent growth. It is filed as cell-based, human. Conditions: read-out: IC50 Anchorage independent growth (MTT), Mean ± SEM, n ≥ 2. A digest of the protocol: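 Cells grown in triplicate in ultra-low-attachment 96-well plates in complete DMEM ± test compound (0/0.1/0.3/1/3/10/100 μM) for 48–72 hrs. Viable cells were quantitated by MTT. Relative % viability was calculated as treated ÷ untreated × 100 and plotted against log concentration. IC50 was derived from ≥2 replicate experiments.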

Data set [5] relates to MCF 10A. Kind of data set: Anchorage independent growth. It is filed as cell-based.
The test system of data set [6] is cleaved caspase 3. As to the kind of experiment: Cleaved caspase 3 in MDA-MB-468 cells. Conditions: PL 30μM, 12 hrs. Type of data set: cell-based, human. A digest of the protocol:
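MDA-MB-468 cells were exposed to 30 μM test compound and sampled over 15 min to 24 h. Cleaved caspase 3 and GAPDH were measured in whole protein by Luminex bead immunoassay. GAPDH-normalized active caspase 3 was expressed as a percentage of the pre-treatment value.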

Data set [7] can be described thus: Toxicity in mice. Type of data set: in vivo. The settings on record: up to a dose of 30 mg/Kg/day for 14 days.
The subject of data set [8] is ZR-75-1. As to the kind of experiment: Anchorage independent growth. Type of data set: cell-based.
In data set [9] the test system is Stat3 phosphorylation. Kind of data set: Constitutive Stat3 phosphorylation in breast cancer cell lines. It is filed as cell-based, human. The settings on record: for IC50: read-out: IC50 Constitutive Stat3 phosphorylation, Mean ± SEM, n ≥ 2.
For data set [10], the system named is MCF-12A. Kind of data set: Anchorage independent growth. It is filed as cell-based.
Data set [11] has as its system MCF-7. As to the kind of experiment: Anchorage independent growth. It is filed as cell-based, human.
In data set [12] the test system is MDA-MB-453. As to the kind of experiment: Anchorage independent growth. It is filed as cell-based.
The subject of data set [13] is MDA-MB-231 cells. As to the kind of experiment: Anchorage independent growth. It is filed as cell-based, human.
Data set [14] concerns T-47D. As to the kind of experiment: Anchorage independent growth. Type of data set: cell-based, human.
Data set [15] relates to Stat3-regulated genes. As to the kind of experiment: Quantitative RT-PCR of Stat3-regulated genes in MDA-MB-468 cells. It is filed as cell-based, human. Conditions: 30 μM, 6–8 hr.
The subject of data set [16] is MEF/GFP-Stat3α cells. Kind of data set: Anchorage-independent colony growth and MTT viability of MEF/GFP-Stat3α cells. Type of data set: cell-based. Conditions: 3μM of PL. A digest of the protocol: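 Stat3−/− MEFs stably expressing GFP-Stat3α were grown under anchorage-independent conditions with increasing doses of test compound, then photographed. Mean colony number from duplicate wells was taken as a percentage of DMSO-treated cells. Viability by MTT was also expressed relative to DMSO-treated cells. IC50 values were fitted against log concentration.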

Data set [17] relates to Stat3 phosphorylation. Kind of data set: Phosphoflow assay, G-CSF stimulated Stat3 phosphorylation in Kasumi-1 cells. Type of data set: cell-based. Conditions: read-out: IC50 G-CSF stimulated Stat3 phosphorylation, Mean ± SEM, n ≥ 2, G-CSF 10 ng/ml 15′.
Data set [18] addresses glutathione S-transferase pi 1 (GSTP1). Conditions: read-out: IC50 for GSTP1 inhibition; cited from earlier work.
The test system of data set [19] is MDA-MB-468 tumor xenografts. Kind of data set: Human breast cancer cell line xenograft assay, tumor growth. It is filed as in vivo, nude mice. The settings on record: 15 mg/Kg body weight/day IP, 21 days; p < 0.05.
Data set [20] deals with GFP+ SUM159PT cells. Type of data set: cell-based. The settings on record: PL 3 and 10 μM. The method in brief:
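SUM159PT cells carrying a lentiviral Stat3-GFP reporter (GFP driven by four M67 repeats) were grown as xenografts in pre-cleared mammary glands of SCID/Beige mice. Excised tumors were digested to single cells and FACS-sorted into GFP+ and GFP− populations. Mammosphere formation efficiency was then assayed in MEGM+ without or with test compound.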

Data set [21] deals with MC1. Kind of data set: Mammosphere assay, patient-derived xenograft cells. Type of data set: cell-based, human. The settings on record: read-out: IC50 Mammosphere assay, Mean ± SEM, n ≥ 2. A digest of the protocol: as §1
Data set [22] deals with Sum159PT. As to the kind of experiment: Anchorage independent growth. It is filed as cell-based.
Data set [23] addresses GFP-Stat3α (Homo sapiens, UniProt P40763). Type of data set: cell-based.
The mark [24] stands for this setting: read-out: Anchorage independent Growth IC50, 80 hrs, no sensitivity taken as 100 μM.
The mark [25] stands for this setting: read-out: Anchorage Independent Growth IC50, 16 hrs.
Setting [26] is: read-out: Anchorage independent Growth IC50, 80 hrs.

Chain of GFP-Stat3α (P40763 whole entry): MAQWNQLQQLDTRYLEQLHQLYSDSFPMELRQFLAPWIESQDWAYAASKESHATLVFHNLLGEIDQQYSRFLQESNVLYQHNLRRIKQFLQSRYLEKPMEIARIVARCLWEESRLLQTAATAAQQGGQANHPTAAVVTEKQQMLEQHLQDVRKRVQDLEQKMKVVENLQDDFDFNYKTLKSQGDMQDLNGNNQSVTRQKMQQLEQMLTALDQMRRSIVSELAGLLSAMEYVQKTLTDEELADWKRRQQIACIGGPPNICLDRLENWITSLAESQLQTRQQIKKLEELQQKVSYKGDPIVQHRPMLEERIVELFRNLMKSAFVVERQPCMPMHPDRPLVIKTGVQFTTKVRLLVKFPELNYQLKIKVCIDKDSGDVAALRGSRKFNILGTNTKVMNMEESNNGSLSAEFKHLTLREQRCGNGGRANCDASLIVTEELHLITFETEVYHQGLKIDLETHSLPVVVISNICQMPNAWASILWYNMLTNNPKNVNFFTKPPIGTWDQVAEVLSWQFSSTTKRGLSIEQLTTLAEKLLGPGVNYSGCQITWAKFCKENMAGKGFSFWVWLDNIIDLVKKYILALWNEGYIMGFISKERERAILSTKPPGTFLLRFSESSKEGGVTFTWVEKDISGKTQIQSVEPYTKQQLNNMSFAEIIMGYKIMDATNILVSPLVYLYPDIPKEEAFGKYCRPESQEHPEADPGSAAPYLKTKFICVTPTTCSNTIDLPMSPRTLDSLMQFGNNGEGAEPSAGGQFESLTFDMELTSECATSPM

`COc1cc(/C=C/C(=O)N2CCC=CC2=O)cc(OC)c1OC` [Piperlongumine, piperlongumine]: the IC50 in data set [1] is 0.1 µM; in [3] (read-out: Anchorage Independent Growth IC50, 16 hrs, MDA-MB-468) it was 2.8 µM; in data set [3] (read-out: Anchorage independent Growth IC50, 80 hrs, MDA-MB-468), 0.9 µM; in data set [3] (read-out: IC50 Anchorage independent growth (MTT), MDA-MB 468, Mean ± SEM, n ≥ 2), 4.6 ± 4.8 µM; in data set [4] it was 0.2 ± 0.1 µM; in data set [5] (read-out: Anchorage Independent Growth IC50, 16 hrs, no sensitivity taken as 100 μM), > 100 µM. The IC50 was > 100 µM in [5] (setting [24]); 80.6 µM in data set [8] (setting [25]); 0.8 µM in data set [8] (setting [26]); 0.4 ± 0.5 µM in data set [9] (MDA-MB 231); 2.8 ± 2.1 µM in data set [9] (MDA-MB 468); 16.2 µM in data set [10] (setting [25]). The IC50 in data set [10] (setting [24]) was > 100 µM; in data set [11] (setting [25]), 7 µM; in data set [11] (setting [26]) it was 3.6 µM; in data set [12] (setting [25]) it was 15.5 µM; in data set [12] (setting [26]), 1.7 µM; in [13] (read-out: Anchorage Independent Growth IC50, 16 hrs, MDA-MB-231), 9.2 µM. The IC50 is 0.3 µM in data set [13] (read-out: Anchorage independent Growth IC50, 80 hrs, MDA-MB-231); 1.2 ± 1.8 µM in [13] (read-out: IC50 Anchorage independent growth (MTT), MDA-MB 231, Mean ± SEM, n ≥ 2); 42 µM in [14] (setting [25]); 0.3 µM in data set [14] (setting [26]); 3.7 ± 1.7 µM in [17]; ~100 µM in [18]. Besides, the figures for the IC50 in data set [21], in data set [22] (setting [25]) and in data set [22] (setting [26]) were 4.2 ± 2.3 µM, 12.9 µM and 0.8 µM, respectively. Besides, the “reduction of β-actin-normalized BcL-xL mRNA in tumors” value in data set [2] is ~ 50%. Besides, the “reduction of β-actin-normalized Survivin mRNA in tumors” value in [2] is on record as ~ 50%. The “increase of caspase 3 cleavage compared to earlier time points” value in data set [6] was ~ 12 fold. In addition, in [7], the toxicity in mice entry is “non-toxic”. The “effect on levels of total Stat3 or pStat1, pStat5 and total Stat1” value in [9] (MDA-MB-231 and MDA-MB-468 (pStat1, pStat5, total Stat1 in MDA-MB-468)) is listed as “without substantially affecting”. In data set [9] (MDA-MB-468, PL 30 μM), the “reduction of pStat3 levels at 15 min” value is > 50%. The “time of maximal reduction of pStat3” value in data set [9] (MDA-MB-468, PL 30 μM) was ≤ 30 min. Moreover, the “pStat3 levels in the GFP+ cells” value in [9] (Sum159PT xenograft-derived GFP+ cells, increasing doses of PL) is given as “decreased”. For the same molecule, the “increase of FAS (CD95) mRNA” value in [15] is “two fold”. For the same molecule, the spheroid colony formation result in data set [16] is given as “completely abrogating”. Moreover, the “reduction of tumor weight” value in [19] is reported as > 50%. For the same molecule, the “mammosphere formation by GFP+ cells” value in [20] was “completely inhibited”.

Molecule `O=C1C=CC(=O)c2c1ccc1c2ccc2ccccc21` [chrysene 1,4 quinone] returned an IC50 in data set [23] of 10 µM.
